Source: ChEMBL document CHEMBL3414473
Activity calls are given as the source filed them. The rule behind the calls is not given here.

What was measured:
LNCaP [1] = experiment: Induction of PHLPP1 localization to human LNCAP cell membrane at 5 uM after 24 hrs by immunofluorescence staining analysis; format: functional, cell-based
In short: (§1)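 LNCaP cells on poly-L-lysine-coated surfaces, treated in serum-free medium for 24 h. Fixed in 4% formaldehyde, permeabilized with 0.1% Triton X-100, blocked in 1% FBS, primary antibody (1:300) overnight, then Alexa Fluor secondary 2 h; DAPI nuclei; confocal imaging with cross-sectional fluorescence intensity analysis.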

LNCaP [2] = experiment: Induction of ILK localization to human LNCAP cell membrane at 5 uM after 24 hrs by immunofluorescence staining analysis; format: functional, cell-based; in short: as §1
LNCaP [3] = experiment: Induction of PHLPP1 localization to human LNCAP cell membrane after 24 hrs by immunofluorescence staining analysis; format: functional, cell-based; in short: as §1
PC-3 [4] = experiment: In vivo antitumor efficacy in human PC3 cells xenografted athymic nude mouse assessed as decrease in phosphorylation of Akt at Thr308 in tumor at 100 mg/kg, po for 21 days relative to vehicle treated control; format: functional, organism-based; set-up: dose 100 mg/kg
In short: (§2)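 Athymic nude mice given PC-3 cells sc (1 × 10⁶ per mouse); at about 50 mm³, randomized (n = 7) and dosed once daily for 21 days either ip at 50 mg/kg (vehicle saline/PEG400/DMSO/Tween 80, 65:20:10:5) or by oral gavage at 100 mg/kg (vehicle 0.5% methylcellulose/0.1% Tween 80 in water). Tumor volume measured weekly by calipers (width² × length × 0.52); phospho-proteins checked by Western blotting of tumor lysates.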

LNCaP [5] = experiment: Antiproliferative activity against human LNCAP cells assessed as suppression of cell viability after 24 hrs by MTT assay; format: functional, cell-based
In short: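 LNCaP cells seeded at 5000/well on poly-L-lysine-coated plates in 10% FBS; 24 h later exposed to agents in serum-free medium for 24 h. Viability expressed as percent of vehicle control; IC50 derived.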

PC-3 [6] = experiment: In vivo antitumor efficacy in human PC3 cells xenografted athymic nude mouse assessed as decrease in phosphorylation of IKK in tumor at 50 mg/kg, ip for 21 days relative to vehicle treated control; format: functional, organism-based; set-up: dose 50 mg/kg; in short: as §2
LNCaP [7] = experiment: Induction of Akt-PHLPP1 complex to human LNCAP cell membrane after 24 hrs by immunofluorescence staining analysis; format: functional, cell-based
[8] = molecular target: RAC-alpha serine/threonine-protein kinase (Homo sapiens, UniProt P31749); experiment: Binding affinity to GST-tagged PH domain of AKT (unknown origin) by surface Plasmon resonance spectroscopy
In short: (§3)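 SPR: GST-tagged PH domain fusion protein immobilized on CM5 chip by amine coupling to about 17000 RU. Analyte injected at 1–20 µM at 30 µL/min; DMSO in samples and running buffer ≤1% (v/v). Kd obtained from sensorgram fitting.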

[9] = molecular target: T1, PH domain leucine-rich repeat-containing protein phosphatase 1 (Homo sapiens, UniProt O60346); experiment: Inhibition of PHLPP1-mediated reduction in phosphorylation of Akt at Ser473 in human LNCAP cells after 24 hrs by Western blot analysis; format: cell-based
In short: (§4)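 LNCaP or PC-3 cells treated at various concentrations for 24 h in serum-free medium. Lysed in SDS buffer (50 mM Tris pH 8, 10 mM EDTA, 1% SDS, protease inhibitors); equal protein run on SDS-PAGE and transferred to nitrocellulose. Primary antibodies 1:1000 overnight at 4 °C, HRP secondary 1:2000; detected by ECL.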

Scaffold protein ILK = molecular target: T2, Scaffold protein ILK (Homo sapiens, UniProt Q13418); experiment: Binding affinity to GST-tagged PH domain of ILK (unknown origin) by surface Plasmon resonance spectroscopy; in short: as §3
T2 sequence (Q13418 whole entry): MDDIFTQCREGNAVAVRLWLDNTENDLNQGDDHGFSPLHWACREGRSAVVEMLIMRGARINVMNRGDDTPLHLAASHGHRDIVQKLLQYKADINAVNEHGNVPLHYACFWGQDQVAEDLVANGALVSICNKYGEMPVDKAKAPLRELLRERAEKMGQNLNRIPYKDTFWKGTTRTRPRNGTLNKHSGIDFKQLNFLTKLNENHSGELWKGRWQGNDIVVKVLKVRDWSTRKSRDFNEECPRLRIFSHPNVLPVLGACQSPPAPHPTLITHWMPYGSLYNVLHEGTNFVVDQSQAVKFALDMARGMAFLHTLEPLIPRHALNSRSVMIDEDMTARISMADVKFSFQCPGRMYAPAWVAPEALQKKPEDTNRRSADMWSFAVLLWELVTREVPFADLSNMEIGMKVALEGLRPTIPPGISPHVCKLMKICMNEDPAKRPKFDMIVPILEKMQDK

[10] = molecular target: T1, PH domain leucine-rich repeat-containing protein phosphatase 1; conditions: LNCaP, 2.5 to 25 uM
[11] = molecular target: T1, PH domain leucine-rich repeat-containing protein phosphatase 1; experiment: Inhibition of PHLPP1-mediated reduction in phosphorylation of MDM2 in human PC3 cells after 24 hrs by Western blot analysis; format: cell-based; conditions: PC-3; in short: as §4
PC-3 [12] = experiment: Antiproliferative activity against human PTEN-negative PC3 cells assessed as suppression of cell viability after 24 hrs by MTT assay in serum free medium; format: functional, cell-based
PrEC = experiment: Antiproliferative activity against human PrEC cells assessed as suppression of cell viability after 24 hrs by MTT assay in serum free medium; format: cell-based
[13] = molecular target: T1, PH domain leucine-rich repeat-containing protein phosphatase 1; experiment: Inhibition of PHLPP1-mediated reduction in phosphorylation of Akt at Thr308 in human PC3 cells after 24 hrs by Western blot analysis; format: cell-based; conditions: PC-3; in short: as §4
LNCaP [14] = experiment: Induction of Akt localization to human LNCAP cell membrane at 5 uM after 24 hrs by immunofluorescence staining analysis; format: functional, cell-based; in short: as §1
[15] = molecular target: T1, PH domain leucine-rich repeat-containing protein phosphatase 1; experiment: Inhibition of PHLPP1-mediated reduction in phosphorylation of MDM2 in human LNCAP cells after 24 hrs by Western blot analysis; format: cell-based; in short: as §4
PC-3 [16] = experiment: In vivo antitumor efficacy in human PC3 cells xenografted athymic nude mouse assessed as decrease in phosphorylation of Akt at Ser473 in tumor at 50 mg/kg, ip for 21 days relative to vehicle treated control; format: functional, organism-based; set-up: dose 50 mg/kg; in short: as §2
PC-3 [17] = experiment: In vivo antitumor efficacy in human PC3 cells xenografted athymic nude mouse assessed as inhibition of tumor growth at 100 mg/kg, po for 21 days relative to vehicle treated control; format: functional, organism-based; set-up: dose 100 mg/kg; in short: as §2
[18] = molecular target: T1, PH domain leucine-rich repeat-containing protein phosphatase 1; experiment: Inhibition of PHLPP1-mediated reduction in phosphorylation of Akt at Ser473 in human PC3 cells after 24 hrs by Western blot analysis; format: cell-based; conditions: PC-3; in short: as §4
[19] = molecular target: T1, PH domain leucine-rich repeat-containing protein phosphatase 1; experiment: Binding affinity to GST-tagged PH domain of PHLPP1 (unknown origin) by surface Plasmon resonance spectroscopy; in short: as §3
[20] = molecular target: T1, PH domain leucine-rich repeat-containing protein phosphatase 1; experiment: Inhibition of PHLPP1-mediated reduction in phosphorylation of IKK in human PC3 cells after 24 hrs by Western blot analysis; format: cell-based; conditions: PC-3; in short: as §4
PC-3 [21] = experiment: In vivo antitumor efficacy in human PC3 cells xenografted athymic nude mouse assessed as inhibition of tumor growth at 50 mg/kg, ip for 21 days relative to vehicle treated control; format: functional, organism-based; set-up: dose 50 mg/kg; in short: as §2

T1 sequence (O60346 whole entry, the tested form may be a part): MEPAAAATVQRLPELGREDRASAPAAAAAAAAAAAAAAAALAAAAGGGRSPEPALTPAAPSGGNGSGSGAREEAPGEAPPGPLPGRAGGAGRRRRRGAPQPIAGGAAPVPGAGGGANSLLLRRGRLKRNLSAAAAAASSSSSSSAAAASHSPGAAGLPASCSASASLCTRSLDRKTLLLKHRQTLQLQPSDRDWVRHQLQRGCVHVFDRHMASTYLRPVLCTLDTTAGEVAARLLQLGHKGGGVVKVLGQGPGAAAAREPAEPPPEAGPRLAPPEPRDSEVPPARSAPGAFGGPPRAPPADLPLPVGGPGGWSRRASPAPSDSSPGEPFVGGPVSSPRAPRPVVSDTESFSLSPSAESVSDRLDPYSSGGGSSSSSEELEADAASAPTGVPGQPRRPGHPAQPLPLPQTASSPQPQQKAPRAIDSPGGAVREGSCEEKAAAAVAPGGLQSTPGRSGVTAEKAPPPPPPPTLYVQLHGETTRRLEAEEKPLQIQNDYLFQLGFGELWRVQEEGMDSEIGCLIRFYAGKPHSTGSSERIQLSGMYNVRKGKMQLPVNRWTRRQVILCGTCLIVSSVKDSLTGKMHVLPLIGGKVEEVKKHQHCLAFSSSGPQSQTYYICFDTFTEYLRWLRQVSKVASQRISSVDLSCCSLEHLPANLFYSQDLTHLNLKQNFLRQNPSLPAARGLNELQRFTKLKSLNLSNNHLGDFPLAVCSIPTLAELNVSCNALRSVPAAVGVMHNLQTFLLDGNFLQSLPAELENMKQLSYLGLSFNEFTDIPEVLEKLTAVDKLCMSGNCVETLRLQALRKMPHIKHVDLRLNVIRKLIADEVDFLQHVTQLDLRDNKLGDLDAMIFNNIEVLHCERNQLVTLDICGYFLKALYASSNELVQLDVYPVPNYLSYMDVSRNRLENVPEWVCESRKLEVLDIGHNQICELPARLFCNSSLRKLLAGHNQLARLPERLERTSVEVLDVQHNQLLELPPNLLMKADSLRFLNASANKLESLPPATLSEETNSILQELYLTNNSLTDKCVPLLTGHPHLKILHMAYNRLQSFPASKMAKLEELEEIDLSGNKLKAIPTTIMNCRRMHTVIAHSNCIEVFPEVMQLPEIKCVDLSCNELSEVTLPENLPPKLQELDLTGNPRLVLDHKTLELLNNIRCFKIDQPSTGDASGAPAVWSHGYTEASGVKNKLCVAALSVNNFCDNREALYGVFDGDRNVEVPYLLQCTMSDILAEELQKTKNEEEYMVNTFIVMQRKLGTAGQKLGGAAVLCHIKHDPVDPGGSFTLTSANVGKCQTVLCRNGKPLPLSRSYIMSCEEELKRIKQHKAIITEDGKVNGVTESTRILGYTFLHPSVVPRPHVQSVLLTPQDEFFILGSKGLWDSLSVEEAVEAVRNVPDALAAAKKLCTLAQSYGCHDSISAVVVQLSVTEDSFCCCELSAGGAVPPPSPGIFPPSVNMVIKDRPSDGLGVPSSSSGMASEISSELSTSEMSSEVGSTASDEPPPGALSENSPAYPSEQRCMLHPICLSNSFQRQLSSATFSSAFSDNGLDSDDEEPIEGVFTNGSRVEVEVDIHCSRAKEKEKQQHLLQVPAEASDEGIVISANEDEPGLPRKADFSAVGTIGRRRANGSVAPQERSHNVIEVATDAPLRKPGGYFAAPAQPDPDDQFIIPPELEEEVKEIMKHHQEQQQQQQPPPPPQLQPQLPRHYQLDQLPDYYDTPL
RAC-alpha serine/threonine-protein kinase, sequence (P31749 whole entry, the tested form may be a part): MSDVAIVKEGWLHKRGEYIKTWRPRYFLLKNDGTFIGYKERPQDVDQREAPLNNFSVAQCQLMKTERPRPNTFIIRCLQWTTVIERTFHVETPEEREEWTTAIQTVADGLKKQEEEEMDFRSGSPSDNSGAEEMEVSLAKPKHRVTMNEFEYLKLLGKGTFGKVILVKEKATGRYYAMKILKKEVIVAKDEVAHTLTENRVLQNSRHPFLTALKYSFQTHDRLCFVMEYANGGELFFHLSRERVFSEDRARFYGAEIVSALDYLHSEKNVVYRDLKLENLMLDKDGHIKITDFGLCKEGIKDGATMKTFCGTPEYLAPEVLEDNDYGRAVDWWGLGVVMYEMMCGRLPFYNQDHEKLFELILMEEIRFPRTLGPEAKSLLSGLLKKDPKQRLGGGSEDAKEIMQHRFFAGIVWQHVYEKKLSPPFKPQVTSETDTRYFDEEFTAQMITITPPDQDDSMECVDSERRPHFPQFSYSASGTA

- IC50 (LNCaP [5]): 3000 nM
- Kd [8]: 200 nM
- inhibition [9]: Dose-dependent effect
- Kd (Scaffold protein ILK): 6.2 µM
- inhibition [10]: Active
- inhibition [11]: Dose-dependent effect
- inhibition [13]: inactive
- inhibition [15]: Dose-dependent effect
- inhibition [18]: Dose-dependent effect
- Kd [19]: 720 nM
- inhibition [20]: Dose-dependent effect
SMILES: Cc1c(S(N)(=O)=O)cc2c(c1C)OC(C)(CCCC(C)C)CC2 (stereo not drawn)
- Activity (LNCaP [1]): Active
- Activity (LNCaP [2]): inactive
- Activity (LNCaP [3]): Dose-dependent effect
- inhibition (PC-3 [4]): inactive
- inhibition (PC-3 [6]): Active
- Activity (LNCaP [7]): Dose-dependent effect
- Activity (PC-3 [12]): Active
- Activity (PrEC): Non-toxic
- Activity (LNCaP [14]): Active
- inhibition (PC-3 [16]): Active
- Activity (PC-3 [17]): Active
- Activity (PC-3 [21]): Active
